Source: PubChem (The Scripps Research Institute Molecular Screening Center)
HTR5A ag ctr – HTR5A agonism, opioid heterodimer counter-screen; P47898; HTR5A agonist assay, luminescence, cell-based; activation, % at 9.3 µM; 340,000 compounds, 0.61% hits; AID 504692; in the data active = activation mostly above about 9.5%, no sharp cut-off; inactive = mostly below about 7.6%;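 note: 0% = cells with vehicle only and 100% = reference agonist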
MC4R antag cAMP – human MC4R antagonism in cAMP assay | MC4R-expressing cells, MTII-stimulated cAMP, LANCE TR-FRET | inhibition, % at 6.5 µM | 360,000 compounds, 0.48% hits | AID 540295;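 active = inhibition above its plate's cutoff, the mean of tested wells on that plate plus 3 SD, cut at about 29% in these data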;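 note: 0% = Melanotan II alone and 100% = Melanotan II plus saturating MCL0020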
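Material: U2OS-MC4R stable cell line | Reagent: Melanotan II challenge after compound preincubation | Doses: One concentration, 6.5 µM nominal | Incubation: 30-min compound preincubation, 1-h Melanotan II challenge, 1-h detection, room temperature | Signal: TR-FRET cAMP assay | Replicates: One well per compound, no replicates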
OPRM1-OPRD1 ag – agonists of human mu-delta opioid receptor heterodimerization; activation, % at 9.3 µM; cells, OPRM1-OPRD1 heterodimerization, luminescence; P35372+P41143; 340,000 compounds, 0.3% hits; in the data active = activation above about 18%;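 note: 0% = vehicle-treated cells and 100% = reference agonist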
OPRM1-OPRD1 inv – inverse agonist of human OPRM1-OPRD1 heterodimerization. P35372+P41143. cell-based MOR-DOR heterodimer luminescence, inverse agonism. inhibition, % at 9.3 µM. 340,000 compounds, 0.21% hits. AID 504357; in the data active = inhibition above about 22%, passing the limit was not always enough;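 note: 0% = cells with DMSO and 100% = wells without cells with DMSO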
MC4R barr agon – human MC4R agonism via beta-arrestin | U2OS MC4R beta-arrestin complementation, luminescence; percent of melanotan II response, DMSO zero | activation, % at 8.9 µM | P32245 | 360,000 compounds, 0.98% hits;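 active = activation above a per-plate cutoff, the mean activation of sample wells on that plate plus 3 SD, cut at about 8% in these data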
HTR5A inv ctr – HTR5A inverse agonism, opioid heterodimer counter-screen | AID 504634 | inhibition, % at 9.3 µM | HTR5A cell line, luminescence | 340,000 compounds, 0.083% hits | P47898; in the data active = inhibition mostly above about 23%, no sharp cut-off; inactive = mostly below about 18%;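 note: 0% = cells with DMSO and 100% = no-cell wells with DMSO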
U2OS cAMP counter – counter-screen for MC4R antagonists: nonselective cAMP signaling inhibitors. 1,600 compounds, 26% hits. AID 602193. shares compounds with MC4R antag cAMP. parental U2OS, forskolin cAMP, LANCE TR-FRET. inhibition, % at 6.5 µM;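 active = mean inhibition over triplicates above the low-control well mean plus 3 SD, set per campaign, cut at about 13% in these data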;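 note: signal is single emission at 671 nm which falls as cellular cAMP rises; 0% = forskolin-stimulated wells and 100% = buffer without forskolin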
MC4R antag conf – human MC4R cAMP antagonism confirmation | MC4R-expressing cells, MTII-stimulated cAMP, TR-FRET | shares compounds with MC4R antag cAMP | inhibition, % at 6.5 µM | 1,600 compounds, 27% hits; in the data active = inhibition above about 29%;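 note: 0% = agonist stimulated wells alone and 100% = agonist stimulated wells plus saturating reference antagonist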
Numbers without * were called inactive; x = no result given. Compounds with a hit are over-represented: about 2.4% of the library has one in this group of screens.

SMILES	HTR5A ag ctr	MC4R antag cAMP	OPRM1-OPRD1 ag	OPRM1-OPRD1 inv	MC4R barr agon	HTR5A inv ctr	U2OS cAMP counter	MC4R antag conf
Cc1cc(C)n(C(C)CNC(=O)c2ccc3c(c2)OCO3)n1 (stereo unspecified)	2	12	-3	15	-2	-7	x	x
COc1ccc(NC(=O)/C(Cl)=C(/Cl)S(=O)(=O)Cc2ccc(C)cc2)cn1	-6	40*	-6	23	-4	-12	38*	37*
Cc1ccc(F)c(S(=O)(=O)NC(=O)C2(C)CCN2C(=O)CCc2ccccc2)c1 (stereo unspecified)	x	-8	x	x	-1	x	x	x
CCC(Sc1nc2ccsc2c(=O)n1Cc1ccc(C(=O)O)cc1)C(=O)Nc1cc(Cl)ccc1C (stereo unspecified)	x	37*	x	x	-2	x	1	2
COc1ccc(CCN2C(=O)CC(N3CCN(S(=O)(=O)c4ccccc4)CC3)C2=O)cc1OC (stereo unspecified)	-3	33*	0	2	-1	10	-1	-9
COc1cccc(NC(=O)c2ccc(N3C(=O)C4CCC(C)CC4C3=O)cc2)c1 (stereo unspecified)	4	9	0	0	-1	-14	x	x
CN1/C(=C\C(=O)C[n+]2ccc3ccccc3c2)C(C)(C)c2ccccc21	x	1	x	x	1	x	x	x
CC1CCN(S(=O)(=O)c2ccc(NC(=O)c3ccccc3F)cc2)CC1	-1	7	0	-2	-1	3	x	x
Cc1ccc(C=NNc2nc3c([nH]2)c(=O)n(C)c(=O)n3C)cc1	-1	43*	-1	7	-2	5	2	0
CSCCC(NS(=O)(=O)c1ccc(Cl)cc1)C(=O)OCC(=O)c1ccc(F)cc1 (stereo unspecified)	1	7	8	-41	5	-36	x	x
C=C[C@@H]1c2cc(C)ccc2N(S(=O)(=O)c2ccc(C)cc2)[C@H](c2ccccc2C(F)(F)F)C1(C#N)C#N	6	1	-2	10	0	-18	x	x
COC(=O)c1ccc(Cn2cc(C(F)(F)F)cc([N+](=O)[O-])c2=O)cc1	1	19	1	-3	-1	-17	x	x
CC(C)(C)OC(=O)NCc1ccc(NC(=O)c2nc[nH]c2C(=O)NCCCNC(=O)c2[nH]cnc2C(=O)Nc2ccc(CNC(=O)OC(C)(C)C)cc2)cc1	-3	31*	1	-3	8.7*	-6	3	8
O=C(NC1CCN(Cc2ccccc2)CC1)c1ccccc1	-2	-1	-1	6	-1	8	x	x
CSc1sc(C)cc1C1C(C#N)=C(N)N(c2cccnc2)C2=C1C(=O)CC(C)(C)C2 (stereo unspecified)	-1	29*	2	-10	1	-16	-4	-15
COCCN(CC(=O)NC1CCCCC1)C(=O)/C=C/C(=O)c1ccc(OC)cc1O	2	41*	-5	28	-6	-5	2	5
CCc1ccccc1NC(=O)CNC(=O)CNC(=O)Cc1ccccc1	4	-4	-2	11	-1	4	x	x
NNC(=O)CNC(=O)CNS(=O)(=O)c1ccccc1	-2	29*	0	0	-4	-12	-2	-7
CC(C)(C)OC(=O)NCCCCCNC(=O)c1[nH]cnc1C(=O)Nc1cc(Br)ccc1F	x	33*	x	x	2	x	4	3
COc1ccc(NC(=O)CN(C)C(=O)C2=COCCO2)cc1	-2	8	-2	10	0	16	x	x
CSc1ccc(OC2CCCCC2NS(=O)(=O)c2ccc(Cl)cc2)cc1 (stereo unspecified)	6	31*	9	-46	2	-4	0	16
CCn1nc(C)c(Br)c1Nc1ccc(Br)cc1	-6	-1	1	-7	-1	0	x	x
COc1ccc(-c2cc(C(=O)N(C)CC(=O)Nc3ccccc3Br)c3ccccc3n2)cc1OC	1	11	-2	8	-3	-2	x	x
CC1(C)CC(=O)C(C(C2=C(O)CC(C)(C)CC2=O)c2ccc(Br)s2)C(=O)C1 (stereo unspecified)	1	39*	0	-1	1	-1	12	12
CCCc1nnc(NC(=O)c2nc(S(=O)(=O)Cc3cccc(C)c3)ncc2Cl)s1	0	38*	0	-1	-5	1	25*	47*
SMILES	HTR5A ag ctr	MC4R antag cAMP	OPRM1-OPRD1 ag	OPRM1-OPRD1 inv	MC4R barr agon	HTR5A inv ctr	U2OS cAMP counter	MC4R antag conf
Cc1cc2oc(C(=O)N(Cc3ccccc3)C3CCS(=O)(=O)C3)cc(=O)c2cc1Cl (stereo unspecified)	4	30*	1	-7	1	-11	1	11
Cc1cc(/C=C2/NC(=O)N(Cc3ccccc3F)C2=O)c(C)n1C	-3	35*	2	-11	0	8	2	5
CCCCNC(=O)C1(C)CCCCCN1Cc1cccc2c(OC)cc(C(=O)OCC)cc12 (stereo unspecified)	x	30*	x	x	-2	x	1	4
Oc1ccccc1CN1CCCC(N2CCN(c3cccc(C(F)(F)F)c3)CC2)C1 (stereo unspecified)	1	2	6	-33	3	-2	x	x
CC(C)CN1CCN(C(=O)COC(=O)c2ccc(S(C)(=O)=O)c([N+](=O)[O-])c2)CC1	x	31*	x	x	-1	x	23*	41*
COc1ccc(C(CNC(=O)c2cc(F)c(F)c(F)c2F)N2CCOCC2)cc1 (stereo unspecified)	2	31*	1	-3	-2	-5	19*	36*
Cc1cc(-c2nnc(SCC(=O)Nc3nc(-c4ccccc4)cs3)o2)no1	2	0	0	-2	3	-8	x	x
Cn1ccsc1=NC(=O)c1ccc(S(C)(=O)=O)c([N+](=O)[O-])c1	1	33*	2	-12	-4	-1	7	31*
Cc1ccc(NC(=O)C2=C(c3ccccc3)S(=O)(=O)CCS2(=O)=O)cc1	6	61*	3	-19	0	-17	50*	44*
O=C1NC(c2ccccc2)=C(c2ccc3ccccc3n2)C(c2ccccc2)N1 (stereo unspecified)	-1	20	0	-2	-2	3	x	x
CCOC(=O)Cn1nnnc1CN(Cc1ccccc1)Cc1cc2cc(CC)ccc2[nH]c1=O	7	30*	1	-4	3	-26	3	0
CCC(C)Nc1nc(Cl)nc(N(C#N)CN2C(=O)c3ccccc3S2(=O)=O)n1 (stereo unspecified)	-3	48*	-2	10	-1	-5	23*	40*
O=c1c(C=Nc2ccc(Cl)cc2)c[nH]n1-c1cccc(Cl)n1	6	6	-1	6	0	-7	x	x
COc1ccc(-c2cc(C(=O)Nc3ccc(Br)cc3)no2)cc1	-4	29*	-4	20	2	16	4	12
CC(C)N1CCN(c2ccncc2S(=O)(=O)N2CCN(C)CC2)CC1	x	1	x	x	0	x	x	x
Cc1ccc(NC(=O)Cn2c(O)c(N=NC(=O)c3ccncc3)c3ccccc32)cc1	2	-3	-1	7	-2	-5	x	x
NS(=O)(=O)c1ccc(CCNS(=O)(=O)c2ccc(Cl)nc2)cc1	1	35*	-1	6	0	14	19*	4
CCN(CC)S(=O)(=O)c1ccc(NC(=O)COC(=O)c2cc(S(=O)(=O)Nc3ccc(OC)cc3)ccc2O)cc1	2	32*	-2	10	1	-5	1	4
